Assay [1] concerns Klebsiella pneumoniae. The experiment in a line: Antibacterial activity against Klebsiella pneumoniae isolate after 24 to 48 hrs by twofold serial dilution method. Format: functional. An outline of the steps: (§1)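 Broth microdilution in Müller–Hinton broth. DMSO stocks at 800 were diluted twofold from 400 down to 6.25. Wells received 10^6 CFU/mL bacterial suspension and were incubated at 36 °C for 24–48 h, with controls. MIC was read per well. Duplicate assays; run only for compounds giving inhibition zones ≥14 mm.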

Assay [2] has as its system Candida tropicalis. Put plainly: Antifungal activity against Candida tropicalis isolate after 72 hrs by twofold serial dilution method. Type of assay: functional, organism-based.
For assay [3], the system named is Escherichia coli. The experiment in a line: Antibacterial activity against Escherichia coli ATCC 25922 after 24 to 48 hrs by twofold serial dilution method. Format: functional. An outline of the steps:
as §1

Assay [4] has as its system Micrococcus luteus. The experiment in a line: Antibacterial activity against Micrococcus luteus ATCC 21881 after 24 to 48 hrs by twofold serial dilution method. Format: functional. The gist of the method: as §1
The test system of assay [5] is Klebsiella pneumoniae. The experiment in a line: Antibacterial activity against Klebsiella pneumoniae isolate at 1 mg/mL after 24 hrs by agar diffusion method. The following applies: read-out: Diameter of inhibition zone. Format: functional. An outline of the steps: (§2)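 Agar disc diffusion: 5 mm sterile paper discs soaked in 1 mg/mL test solution in DMSO were placed on agar seeded with the organism, in triplicate, with a DMSO-only control. Bacterial plates were incubated at 37 °C for 24 h and fungal plates for 7 days. Read-out was the average inhibition-zone diameter in mm. Fungi were clinical isolates.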
Background: Agar diffusion results depend on both activity and mobility in agar.

In assay [6] the test system is Escherichia coli. The experiment in a line: Antibacterial activity against Escherichia coli ATCC 25922 at 1 mg/mL after 24 hrs by agar diffusion method. Format: functional. The following applies: ATCC 25922, 24 h, read-out: Diameter of inhibition zone. The gist of the method:
as §2

Assay [7] relates to Pichia kudriavzevii. Put plainly: Antifungal activity against Candida krusei isolate after 72 hrs by twofold serial dilution method. Type of assay: functional, organism-based.
Assay [8] relates to Pseudomonas aeruginosa. Put plainly: Antibacterial activity against Pseudomonas aeruginosa ATCC 27853 at 1 mg/mL after 24 hrs by agar diffusion method. Type of assay: functional. The note with it: ATCC 27853, 24 h, read-out: Diameter of inhibition zone. The gist of the method: as §2
Assay [9] relates to Micrococcus luteus. The experiment in a line: Antibacterial activity against Micrococcus luteus ATCC 21881 at 1 mg/mL after 24 hrs by agar diffusion method. The note with it: ATCC 21881, 24 h, read-out: Diameter of inhibition zone. Format: functional. An outline of the steps:
as §2

Assay [10] concerns Staphylococcus aureus. Put plainly: Antibacterial activity against Staphylococcus aureus ATCC 6538 at 1 mg/mL after 24 hrs by agar diffusion method. Format: functional. The following applies: ATCC 6538, 24 h, read-out: Diameter of inhibition zone. The gist of the method:
as §2

Assay [11] deals with Aspergillus fumigatus. The experiment in a line: Antifungal activity against Aspergillus fumigatus isolate at 1 mg/mL after 7 days by agar diffusion method. The following applies: 168 h, read-out: Diameter of inhibition zone. Type of assay: functional. An outline of the steps:
as §2

The subject of assay [12] is Bacillus subtilis. The experiment in a line: Antibacterial activity against Bacillus subtilis NRRL B-14819 after 24 to 48 hrs by twofold serial dilution method. Format: functional. An outline of the steps: as §1
The test system of assay [13] is Pseudomonas aeruginosa. The experiment in a line: Antibacterial activity against Pseudomonas aeruginosa ATCC 27853 after 24 to 48 hrs by twofold serial dilution method. Format: functional. An outline of the steps:
as §1

The subject of assay [14] is Staphylococcus aureus. Put plainly: Antibacterial activity against Staphylococcus aureus ATCC 6538 after 24 to 48 hrs by twofold serial dilution method. Format: functional. The gist of the method: as §1
The subject of assay [15] is Bacillus subtilis. Put plainly: Antibacterial activity against Bacillus subtilis NRRL B-14819 at 1 mg/mL after 24 hrs by agar diffusion method. Format: functional. The note with it: read-out: Diameter of inhibition zone. An outline of the steps: as §2
The subject of assay [16] is Candida albicans. The experiment in a line: Antifungal activity against Candida albicans isolate at 1 mg/mL after 7 days by twofold serial dilution method. The note with it: 168 h, read-out: Diameter of inhibition zone. Type of assay: functional.
For assay [17], the system named is Trichophyton rubrum. The experiment in a line: Antifungal activity against Trichophyton rubrum isolate after 72 hrs by twofold serial dilution method. Format: functional, organism-based.
The subject of assay [18] is Aspergillus niger. Put plainly: Antifungal activity against Aspergillus niger isolate after 72 hrs by twofold serial dilution method. Format: functional, organism-based.

The values below come from ChEMBL document CHEMBL1152796, “Azole antimicrobial pharmacophore-based tetrazoles: synthesis and biological evaluation as potential antimicrobial and anticonvulsant agents” (Bioorg Med Chem, 2009).

≈ marks a conversion by molar mass, not a printed value. Calls of active or inactive are those of the source. No cut-off for these calls is given here. Some results are limits rather than exact numbers.

As for `Clc1ccc(/C=C/n2nnc(-c3ccccc3)n2)cc1`, the MIC (as a rule, the lowest concentration found to suppress growth) in assay [1] was at least 200 µg/mL; in [3], 100 µg/mL (≈ 354 µM); in [4], at least 200 µg/mL; in [12], at least 200 µg/mL; in [13], at least 200 µg/mL; in assay [14], 100 µg/mL (≈ 354 µM). Moreover, the result in assay [2], in [7], in assay [17] and in assay [18] was inactive. The zone of inhibition at 1000 µg/mL in assay [5], in assay [6], in assay [8], in assay [9], in assay [10] and in assay [11] was at least 14 mm each time. Further, the zone of inhibition at 1000 µg/mL in assay [15] and in [16] was at least 14 mm in each case.
For `CC1(C)S[C@@H]2[C@H](NC(=O)[C@H](N)c3ccccc3)C(=O)N2[C@H]1C(=O)O.O.O.O` [AMPICILLIN TRIHYDRATE], the MIC in [1] came out at 12.5 µg/mL; in assay [3] it was 6.25 µg/mL; in assay [4], 12.5 µg/mL; in [12] it was 12.5 µg/mL; in [13], 12.5 µg/mL; in assay [14], 6.25 µg/mL.
`Clc1ccc(C(Cn2nnc(-c3ccccc3)n2)OCc2nnc(Nc3ccccc3)o2)cc1` (stereo not given): the minimum inhibitory concentration (MIC) amounted to 100 µg/mL (≈ 211 µM) in [1]; 25 µg/mL (≈ 52.8 µM) in assay [3]; 100 µg/mL (≈ 211 µM) in assay [4]; 50 µg/mL (≈ 106 µM) in [12]; 100 µg/mL (≈ 211 µM) in assay [13]; 12.5 µg/mL (≈ 26.4 µM) in assay [14]. The outcome in assay [2], in assay [7], in assay [17] and in assay [18] was inactive. Also, the zone of inhibition at 1000 µg/mL in [5], in [6], in assay [8], in assay [9], in [10] and in assay [11] was at least 14 mm in each case. Also, the zone of inhibition at 1000 µg/mL in assay [15] and in [16] was at least 14 mm throughout.
For the compound `O=C(COC(Cn1nnc(-c2ccccc2)n1)c1ccc(Cl)cc1)N/N=C/c1ccc(Cl)cc1` (stereo not given), the minimum inhibitory concentration (MIC) in assay [1] is at least 200 µg/mL; in [3], 100 µg/mL (≈ 202 µM); in assay [4] it was 100 µg/mL (≈ 202 µM); in assay [12], 50 µg/mL (≈ 101 µM); in assay [13], at least 200 µg/mL; in assay [14], 50 µg/mL (≈ 101 µM). The result in [2], in [7], in assay [17] and in assay [18] was inactive. Moreover, the zone of inhibition at 1000 µg/mL in [5], in assay [6], in [8], in assay [9], in [10] and in assay [11] was at least 14 mm each time. In addition, the zone of inhibition at 1000 µg/mL in assay [15] and in [16] was at least 14 mm in each case.
With `NNC(=O)COC(Cn1nnc(-c2ccccc2)n1)c1ccc(Cl)cc1` (stereo not given), the MIC in assay [1] was at least 200 µg/mL; in assay [3], at least 200 µg/mL; in assay [4], at least 200 µg/mL; in assay [12], at least 200 µg/mL; in [13], at least 200 µg/mL; in [14], 100 µg/mL (≈ 268 µM). For the same compound, the result in assay [2], in assay [7], in [17] and in [18] was inactive.
